Structures are written as SMILES. pKd: −log10 of the molar value.

Assay [1] deals with T1, LTBP1 (Rhodnius prolixus, UniProt Q7YT09, Y131A).
T1 sequence (Q7YT09 18-173 Y131A): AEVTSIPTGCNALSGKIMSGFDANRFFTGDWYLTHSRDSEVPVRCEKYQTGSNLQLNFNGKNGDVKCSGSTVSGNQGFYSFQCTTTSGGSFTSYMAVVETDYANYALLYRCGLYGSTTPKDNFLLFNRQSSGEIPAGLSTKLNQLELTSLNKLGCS
Put plainly: isothermal titration calorimetry, single-site fit. Format: binding. The essentials:
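Titrated by ITC at 30 °C in 20 mM Tris HCl, pH 7.5, 150 mM NaCl, with 2 µM protein in the cell and 10 µL injections of ligand. Eicosanoid ligand solutions were prepared by removing ethanol and sonicating with buffer. Injection enthalpies were fitted to a single-site binding model.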

The target in assay [2] is T2, LTBP1 (Rhodnius prolixus, UniProt Q7YT09).
T2 sequence (Q7YT09 18-173): T1 sequence (Q7YT09 18-173 Y131A)
Put plainly: isothermal titration calorimetry, single-site fit. Format: binding.

The molecule `CCCCC/C=C\C\C=C/C=C/C=C/[C@@H](SC[C@H](N)C(=O)NCC(=O)O)[C@@H](O)CCCC(=O)O` [LTD4] had a pKd at LTBP1 [1] of 7.32. On LTBP1 [2], `CCCCC/C=C\C[C@@H](O)/C=C/C=C/C=C\[C@@H](O)CCCC(=O)O` [LTB4] had a pKd of 6.62.

On LTBP1 [2], `CCCCC/C=C\C\C=C/C=C/C=C/[C@@H](SC[C@H](N)C(=O)O)[C@@H](O)CCCC(=O)O` [LTE4] showed a pKd of 8.67. Take `CCCCC/C=C\C\C=C/C=C/C=C/[C@@H](SC[C@H](NC(=O)CC[C@H](N)C(=O)O)C(=O)NCC(=O)O)[C@@H](O)CCCC(=O)O` [LTC4]: the pKd on LTBP1 [1] was 7.32.

Source of the values: article PMC4990137 (ACS chemical biology, 2016).
